We go through 6 compounds from ChEMBL document CHEMBL1221166, “Molecular basis of inverse agonism in a G protein-coupled receptor” (Nat Chem Biol, 2005).

Active and inactive are the calls of the source. The calls are words filed in the database; no cut-off is given here.

Experiment [1] deals with T1, Alpha-2A adrenergic receptor (Homo sapiens) (UniProt P08913).
T1 sequence (whole entry): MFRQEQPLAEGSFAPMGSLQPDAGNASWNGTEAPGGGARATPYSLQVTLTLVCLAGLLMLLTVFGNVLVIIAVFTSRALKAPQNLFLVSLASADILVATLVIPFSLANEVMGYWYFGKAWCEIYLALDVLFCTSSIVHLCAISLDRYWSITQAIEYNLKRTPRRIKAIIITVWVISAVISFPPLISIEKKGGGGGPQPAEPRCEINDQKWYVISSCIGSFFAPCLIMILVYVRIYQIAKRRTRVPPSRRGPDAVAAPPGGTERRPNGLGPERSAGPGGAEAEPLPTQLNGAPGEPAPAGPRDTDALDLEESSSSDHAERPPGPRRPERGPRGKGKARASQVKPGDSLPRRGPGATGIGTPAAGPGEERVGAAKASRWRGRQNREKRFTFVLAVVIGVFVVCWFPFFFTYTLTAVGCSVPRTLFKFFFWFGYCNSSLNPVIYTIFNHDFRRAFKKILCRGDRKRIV
The experiment is described as follows: Partial agonist activity at adrenergic alpha2A receptor expressed in HEK293 cells coexpressing yellow fluorescent and cyan fluorescent protein assessed as effect on kinetics of receptor conformational change by FRET assay. It is filed as functional, cell-based. In outline:
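HEK293 cells expressing α2AAR tagged with CFP/YFP were superfused rapidly with ligand at room temperature. The time course of the corrected FYFP/FCFP ratio was fitted with a monoexponential equation to give kobs. kobs was then plotted against the percentage FRET change.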

Experiment [2] has as its target T1, Alpha-2A adrenergic receptor (Homo sapiens). The experiment in a line: Inverse agonist activity at adrenergic alpha2A receptor expressed in HEK293 cells coexpressing yellow fluorescent and cyan fluorescent protein assessed as increase in resonance signal at 100 uM by FRET assay. It is filed as functional, cell-based. A digest of the protocol: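 Single HEK293 cells expressing α2AAR tagged with CFP/YFP were grown on coverslips and kept at room temperature. They were continuously superfused with HEPES buffer at pH 7.4 (137 mM NaCl, 0.1% BSA), and ligand was applied by solenoid-valve rapid superfusion. YFP and CFP emissions were recorded by dual-emission photometry on a 100× oil objective. FRET was taken as the spillover-corrected ratio FYFP/FCFP, with photobleaching drift subtracted where needed.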

In the case of `Cc1cc(C(C)(C)C)c(O)c(C)c1CC1=NCCN1`, in experiment [1], the result was Active. For `NCCc1ccc(O)c(O)c1`, the result in experiment [1] was Active.

Take `COc1nc(C)nc(Cl)c1NC1=NCCN1`: the outcome in experiment [1] was Active. As for `CN1CC[C@]2(CCN3CCc4c(oc5ccccc45)[C@@H]3C2)N(C)C1=O`, in experiment [2], the outcome was Active. Take `Clc1cccc(Cl)c1NC1=NCCN1`: the outcome in experiment [1] was Active. As to `COC1(C2=NCCN2)COc2ccccc2O1` (stereo unspecified), the outcome in experiment [2] was Active.
